These results are taken from ChEMBL document CHEMBL1151164, “New prostanoids with cytotoxic activity from Taiwanese octocoral Clavularia viridis” (J Nat Prod, 2004).

One test deals with PC-3. Put plainly: Cytotoxicity against human PC3 cells after 72 hrs by SRB assay. It counts as functional, cell-based. As to conditions: PC-3, 48 h, in the assay text read “48 hrs” for “72 hrs”. The method, boiled down: (§1)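 Cells seeded in RPMI 1640 with 5% FBS at 37 °C, 5% CO2; after 24 h, two plates per line fixed in situ with TCA as time-zero. Drug added, then 48 h further incubation at 37 °C. Fixed with cold TCA, stained with 0.4% w/v SRB in 1% acetic acid, bound dye solubilized in 10 mM trizma base, absorbance 515 nm. IC50 = concentration halving absorbance versus untreated cells.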
(In SRB staining, fixed cells bind dye roughly in proportion to their protein.)

The test system of a further test is HT-29. Put plainly: Cytotoxicity against human HT-29 cells after 72 hrs by SRB assay. The format is functional, cell-based. The settings on record: HT-29, 48 h, in the assay text read “48 hrs” for “72 hrs”. The essentials:
as §1

A word on the IC50: it is the concentration that gives 50% inhibition. Read a high IC50 as lower potency. As to `CCCCC/C=C\C[C@@]1(O)C=C(I)C(=O)/C1=C/C=C/CCCC(=O)OC` [IODOVULONE II], the values for the 50% inhibitory concentration (IC50) in the test with PC-3 and with HT-29 were 3.9 µM and 6.5 µM, respectively.

Consider `CCCCC/C=C\C[C@@]1(O)C=C(Cl)C(=O)/C1=C/C=C/CCCC(=O)OC` [CHLOROVULONE III], for which the 50% inhibitory concentration (IC50) with PC-3 came out at 1.9 µM; in the test on HT-29, 2.7 µM.

With `CCCCC/C=C\C[C@]1(O)C=CC(=O)/C1=C/C=C/CCCC(=O)OC`, the IC50 with PC-3 was 5.4 µM; in the test with HT-29, 4.1 µM.

On to `CCCCC/C=C\C[C@]1(O)C=CC(=O)/C1=C/C=C\CCCC(=O)OC`, for which the half-maximal inhibitory concentration (IC50) with PC-3 was found to be 7.2 µM; in the test with HT-29, 6 µM.

Take `CCCCC/C=C\C[C@@]1(O)C=C(Br)C(=O)/C1=C\C=C\CCCC(=O)OC` [BROMOCLAVULONE III]: the IC50 in the test on PC-3 and in the test with HT-29 was 0.5 µM in each case.

`CCCCC/C=C\C[C@@]1(O)C=C(I)C(=O)/C1=C\C=C\CCCC(=O)OC` [IODOVULONE III]: the 50% inhibitory concentration (IC50) with PC-3 is 6.7 µM; with HT-29 it was above 10 µM.

`CCCCC/C=C\C[C@@]1(O)C=C(Cl)C(=O)/C1=C\C=C\CCCC(=O)OC` [CHLOROVULONE II]: inhibition in the test on PC-3 was half-maximal at 0.8 µM (IC50).

Consider `CCCCC/C=C\C[C@@]1(O)C=C(Br)C(=O)/C1=C/C=C/CCCC(=O)OC` [BROMOVULONE II], for which the half-inhibitory concentration (IC50) was determined as 5.6 µM in the test on PC-3 and 5.4 µM in the test with HT-29.

In the case of `CCCCC/C=C\C[C@]1(O)C=CC(=O)/C1=C\C=C\CCCC(=O)OC`, the IC50 with PC-3 amounted to 3.9 µM; in the test on HT-29 it was 7.9 µM.

For `CCCCC/C=C\C[C@]1(OC(C)=O)C=CC(=O)/C1=C/C=C/CCCC(=O)OC` [CLAVIRIDENONE E], the half-inhibitory concentration (IC50) is 3.5 µM in the test with PC-3 and above 10 µM with HT-29.
